This note sets out measurements from ChEMBL document CHEMBL1142735, “Discovery of a new series of centrally active tricyclic isoxazoles combining serotonin (5-HT) reuptake inhibition with alpha2-adrenoceptor blocking activity” (J Med Chem, 2005).

In assay [1] the target is D(2) dopamine receptor (Homo sapiens, UniProt P14416). Description: Inhibition of [3H]spiperone binding to Dopamine receptor D2. In outline: (§1)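 Radioligand competition binding on membranes from cell lines carrying the human target, incubated with the labelled ligand under optimized conditions. Separation by filtration, except α1A and D3, which used scintillation proximity assay.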

Assay [2] concerns the target 5-hydroxytryptamine receptor 7 (Homo sapiens, UniProt P34969). Description: Inhibition of [3H]5-HT binding to 5-hydroxytryptamine 7 receptor. In outline: as §1
Assay [3] concerns the target T1, 5-hydroxytryptamine receptor 2C (Homo sapiens, UniProt P28335).
T1 sequence (P28335 whole entry): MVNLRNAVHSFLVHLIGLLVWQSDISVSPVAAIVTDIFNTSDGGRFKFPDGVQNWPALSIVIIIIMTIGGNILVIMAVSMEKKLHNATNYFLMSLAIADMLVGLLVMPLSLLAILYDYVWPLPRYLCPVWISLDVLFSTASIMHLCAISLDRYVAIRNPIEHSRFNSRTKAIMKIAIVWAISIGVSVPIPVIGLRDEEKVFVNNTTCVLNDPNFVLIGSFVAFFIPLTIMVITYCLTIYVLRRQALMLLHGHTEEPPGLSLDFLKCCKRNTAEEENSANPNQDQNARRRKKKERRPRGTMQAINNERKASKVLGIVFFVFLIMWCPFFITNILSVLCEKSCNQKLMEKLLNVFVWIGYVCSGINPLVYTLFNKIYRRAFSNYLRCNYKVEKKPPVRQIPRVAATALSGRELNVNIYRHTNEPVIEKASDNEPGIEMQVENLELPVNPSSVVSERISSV
The experiment in a line: Inhibition of [3H]- mesulergine binding to 5-hydroxytryptamine 2C receptor. In outline: as §1

Assay [4] has as its system Rattus norvegicus. Description: Effective dose for reversal of medetomidine-Induced loss of righting was determined by oral administration. The class given is functional. Put shortly:
(§2)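 Oral pretreatment of overnight-fasted male Wistar rats (200-250 g), then medetomidine 0.10 mg/kg iv (reversal means no loss of righting) or pCA 5 mg/kg sc (excitation scored 0-3 over 15 min from 45 min after pCA; inhibition means score <2). Doses taken from a geometric series.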

The target in assay [5] is Histamine H1 receptor (Homo sapiens, UniProt P35367). Description: Inhibition of [3H]pyrilamine binding to Histamine H1 receptor. Put shortly:
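Radioligand competition on membranes from a cell line transfected with the human target, incubated under optimized conditions. Stopped by rapid filtration. Ki by Cheng-Prusoff.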

Assay [6] deals with Sodium-dependent dopamine transporter (Rattus norvegicus, UniProt P23977). The experiment in a line: Inhibition of [3H]WIN-35428 binding to Dopamine transporter of rat striatum. The class given is tissue-based. In outline:
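Competition binding using rat striatum membranes incubated with the radioligand under optimized conditions, separated by filtration.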

In assay [7] the target is 5-hydroxytryptamine receptor 2A (Homo sapiens, UniProt P28223). The experiment in a line: Inhibition of [125I]- R91150 binding to 5-hydroxytryptamine 2A receptor. In outline: as §1
Assay [8] addresses D(3) dopamine receptor (Homo sapiens, UniProt P35462). Description: Inhibition of [125I]-iodosulpiride binding to Dopamine receptor D3. In outline: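 Radioligand competition using membranes from a cell line transfected with human D3 receptor, incubated under optimized conditions. Bound ligand read by scintillation proximity assay rather than filtration. Ki by Cheng-Prusoff.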

The target of assay [9] is T2, Sodium-dependent serotonin transporter (Homo sapiens, UniProt P31645). Description: Binding affinity for serotonin transporter. The format is functional, Rattus norvegicus. In outline:
(§3)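 Human platelet membranes (50 µg protein) in 50 mM Tris-HCl pH 7.4 with 120 mM NaCl and 5 mM KCl. Competition against [3H]paroxetine (0.5 nM), 60 min at 25 °C. Nonspecific binding defined with imipramine (1 µM). Filtration over 0.1% PEI-presoaked GF/B, washed with incubation buffer. Sigmoidal fit of specific binding; Ki via Cheng-Prusoff.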

For assay [10], the target named is T3, Alpha-2C adrenergic receptor (Homo sapiens, UniProt P18825).
T3 sequence (P18825 whole entry): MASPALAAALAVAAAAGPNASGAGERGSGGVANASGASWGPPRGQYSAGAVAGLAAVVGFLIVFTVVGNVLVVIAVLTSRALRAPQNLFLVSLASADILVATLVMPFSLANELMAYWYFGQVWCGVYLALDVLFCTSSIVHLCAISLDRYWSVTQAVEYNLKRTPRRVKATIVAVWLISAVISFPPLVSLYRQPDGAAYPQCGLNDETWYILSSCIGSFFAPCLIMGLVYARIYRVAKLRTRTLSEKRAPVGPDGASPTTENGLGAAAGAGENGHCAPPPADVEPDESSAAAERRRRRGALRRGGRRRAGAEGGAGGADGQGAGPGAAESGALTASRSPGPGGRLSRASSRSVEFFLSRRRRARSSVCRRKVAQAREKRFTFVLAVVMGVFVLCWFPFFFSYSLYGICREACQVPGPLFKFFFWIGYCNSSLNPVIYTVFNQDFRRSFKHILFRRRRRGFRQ
Description: Binding affinity for alpha-2C-adrenergic receptor. In outline:
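Human alpha2C receptor stably expressed in CHO cell membranes (5-10 µg protein) in 25 mM glycylglycine, pH 7.6. Competition against [3H]rauwolscine (1 nM), 30 min at 25 °C. Nonspecific binding defined with spiroxatrine (1 µM). Rapid filtration over GF/B, washed with ice-cold 50 mM Tris-HCl pH 8.0, scintillation counting. Sigmoidal curves fitted; Ki by Cheng-Prusoff.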

Assay [11] concerns Rattus norvegicus. The experiment in a line: Effective dose for antagonism ofpCA-Induced excitation was determined by oral administration. The class given is functional. Put shortly:
as §2

Assay [12] deals with T2, Sodium-dependent serotonin transporter. Description: Inhibition of [3H]- paroxetine binding to 5-HTT receptor, serotonin transporter. In outline:
as §3

Assay [13] relates to Rattus norvegicus. The experiment in a line: Effective dose for antagonism ofpCA-Induced excitation was determined by subcutaneous administration. The note with it: sc. The class given is functional. In outline:
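Male Wistar rats (200-250 g), fasted overnight, given test compound or solvent sc before challenge. Loss of righting induced by medetomidine 0.10 mg/kg iv; reversal means no loss of righting. Excitation induced by pCA 5 mg/10 mL/kg sc and scored 0-3 over 15 min starting 45 min after pCA; inhibition means score <2.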

Sequence of Histamine H1 receptor (P35367 whole entry): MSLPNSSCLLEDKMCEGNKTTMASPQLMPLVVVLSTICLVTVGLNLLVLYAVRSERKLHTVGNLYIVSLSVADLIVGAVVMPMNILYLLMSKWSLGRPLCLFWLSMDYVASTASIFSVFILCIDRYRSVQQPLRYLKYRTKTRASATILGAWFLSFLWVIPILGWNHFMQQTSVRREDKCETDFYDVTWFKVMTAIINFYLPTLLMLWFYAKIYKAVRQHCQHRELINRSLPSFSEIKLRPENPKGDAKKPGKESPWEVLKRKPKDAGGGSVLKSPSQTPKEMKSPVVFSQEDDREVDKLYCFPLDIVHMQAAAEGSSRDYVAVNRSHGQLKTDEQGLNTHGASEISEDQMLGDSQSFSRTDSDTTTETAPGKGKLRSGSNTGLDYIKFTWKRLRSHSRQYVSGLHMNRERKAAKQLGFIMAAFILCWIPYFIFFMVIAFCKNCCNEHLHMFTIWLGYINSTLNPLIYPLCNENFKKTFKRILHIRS
Sequence of Sodium-dependent dopamine transporter (P23977 whole entry): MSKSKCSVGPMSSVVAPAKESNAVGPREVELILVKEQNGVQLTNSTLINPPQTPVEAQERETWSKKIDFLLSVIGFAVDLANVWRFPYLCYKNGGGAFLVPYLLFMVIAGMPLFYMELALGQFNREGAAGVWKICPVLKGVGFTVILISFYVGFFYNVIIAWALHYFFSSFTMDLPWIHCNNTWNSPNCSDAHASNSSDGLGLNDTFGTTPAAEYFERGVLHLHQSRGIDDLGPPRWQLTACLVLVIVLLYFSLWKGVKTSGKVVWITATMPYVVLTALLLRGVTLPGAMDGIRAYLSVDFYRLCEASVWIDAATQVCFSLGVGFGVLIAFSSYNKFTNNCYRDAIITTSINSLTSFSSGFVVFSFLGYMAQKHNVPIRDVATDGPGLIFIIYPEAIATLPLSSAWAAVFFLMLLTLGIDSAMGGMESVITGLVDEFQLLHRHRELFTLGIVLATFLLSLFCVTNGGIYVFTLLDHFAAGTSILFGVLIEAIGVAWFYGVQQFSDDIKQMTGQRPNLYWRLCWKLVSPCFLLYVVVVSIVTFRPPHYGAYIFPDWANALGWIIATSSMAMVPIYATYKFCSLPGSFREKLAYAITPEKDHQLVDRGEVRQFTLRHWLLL
Sequence of D(3) dopamine receptor (P35462 whole entry): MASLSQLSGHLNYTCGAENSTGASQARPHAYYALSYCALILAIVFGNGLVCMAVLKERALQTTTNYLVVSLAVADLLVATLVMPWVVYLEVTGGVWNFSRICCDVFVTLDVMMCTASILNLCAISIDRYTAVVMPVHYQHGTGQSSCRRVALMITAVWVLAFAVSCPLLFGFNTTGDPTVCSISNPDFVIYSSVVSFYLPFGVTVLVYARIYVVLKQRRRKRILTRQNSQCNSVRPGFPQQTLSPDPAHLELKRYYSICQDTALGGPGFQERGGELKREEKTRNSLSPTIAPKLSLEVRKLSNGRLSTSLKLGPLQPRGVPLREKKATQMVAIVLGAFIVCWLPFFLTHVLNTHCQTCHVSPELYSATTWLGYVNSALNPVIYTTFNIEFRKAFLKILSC
T2 sequence (P31645 whole entry): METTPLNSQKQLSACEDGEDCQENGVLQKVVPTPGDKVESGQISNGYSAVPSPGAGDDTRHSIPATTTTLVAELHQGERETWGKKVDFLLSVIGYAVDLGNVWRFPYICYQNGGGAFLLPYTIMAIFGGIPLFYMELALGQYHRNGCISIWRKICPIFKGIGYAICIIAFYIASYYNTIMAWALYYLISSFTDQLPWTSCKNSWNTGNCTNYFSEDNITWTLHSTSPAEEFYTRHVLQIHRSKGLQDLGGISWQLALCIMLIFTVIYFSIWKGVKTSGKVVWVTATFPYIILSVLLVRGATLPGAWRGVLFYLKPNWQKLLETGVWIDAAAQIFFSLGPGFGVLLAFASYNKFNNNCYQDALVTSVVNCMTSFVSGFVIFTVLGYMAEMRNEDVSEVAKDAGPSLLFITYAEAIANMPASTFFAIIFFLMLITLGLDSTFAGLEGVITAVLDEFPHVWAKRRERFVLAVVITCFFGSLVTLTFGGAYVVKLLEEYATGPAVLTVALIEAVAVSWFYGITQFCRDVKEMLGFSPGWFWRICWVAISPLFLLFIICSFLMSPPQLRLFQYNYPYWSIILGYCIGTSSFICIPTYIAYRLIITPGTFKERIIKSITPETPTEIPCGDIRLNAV
Sequence of 5-hydroxytryptamine receptor 2A (P28223 whole entry): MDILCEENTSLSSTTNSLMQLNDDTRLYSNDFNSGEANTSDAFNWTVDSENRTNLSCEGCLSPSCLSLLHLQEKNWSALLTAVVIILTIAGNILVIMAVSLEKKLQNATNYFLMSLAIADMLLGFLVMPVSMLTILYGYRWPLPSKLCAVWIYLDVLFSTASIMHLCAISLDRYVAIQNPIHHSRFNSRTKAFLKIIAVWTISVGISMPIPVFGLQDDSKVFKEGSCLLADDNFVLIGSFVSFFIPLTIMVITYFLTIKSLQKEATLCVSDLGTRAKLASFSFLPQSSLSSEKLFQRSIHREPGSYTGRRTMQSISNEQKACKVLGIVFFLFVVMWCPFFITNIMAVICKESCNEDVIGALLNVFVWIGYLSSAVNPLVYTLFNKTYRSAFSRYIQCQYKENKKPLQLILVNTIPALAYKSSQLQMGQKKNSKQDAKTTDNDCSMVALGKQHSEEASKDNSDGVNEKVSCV
Sequence of D(2) dopamine receptor (P14416 whole entry): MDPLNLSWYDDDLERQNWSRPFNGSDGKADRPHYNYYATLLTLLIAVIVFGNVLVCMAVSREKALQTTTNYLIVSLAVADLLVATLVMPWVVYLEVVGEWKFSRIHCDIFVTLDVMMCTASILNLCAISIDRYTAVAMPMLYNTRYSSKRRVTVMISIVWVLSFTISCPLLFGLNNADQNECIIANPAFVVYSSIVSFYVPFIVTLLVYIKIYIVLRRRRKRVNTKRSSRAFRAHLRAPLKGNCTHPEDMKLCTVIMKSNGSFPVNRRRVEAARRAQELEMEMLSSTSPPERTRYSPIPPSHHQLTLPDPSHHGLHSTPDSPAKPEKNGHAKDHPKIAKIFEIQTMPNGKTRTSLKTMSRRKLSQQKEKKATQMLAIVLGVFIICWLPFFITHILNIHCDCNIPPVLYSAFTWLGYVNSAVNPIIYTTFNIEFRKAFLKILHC
Sequence of 5-hydroxytryptamine receptor 7 (P34969 whole entry): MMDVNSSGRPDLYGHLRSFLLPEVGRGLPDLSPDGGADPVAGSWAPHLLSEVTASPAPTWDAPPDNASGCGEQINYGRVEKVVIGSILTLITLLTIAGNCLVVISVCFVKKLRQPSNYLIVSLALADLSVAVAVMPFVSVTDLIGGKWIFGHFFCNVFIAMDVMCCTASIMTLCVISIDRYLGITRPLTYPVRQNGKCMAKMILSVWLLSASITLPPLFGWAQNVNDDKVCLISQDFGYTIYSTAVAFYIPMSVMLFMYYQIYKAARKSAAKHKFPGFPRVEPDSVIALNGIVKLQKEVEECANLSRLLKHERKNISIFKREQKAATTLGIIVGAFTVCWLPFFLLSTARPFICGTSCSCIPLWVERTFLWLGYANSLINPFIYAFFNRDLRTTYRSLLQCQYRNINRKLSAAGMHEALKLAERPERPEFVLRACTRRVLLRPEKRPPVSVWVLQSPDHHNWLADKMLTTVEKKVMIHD

Turning to `COc1cc2c(cc1OC)C1=NO[C@@H](CN3CCN(C/C(C)=C/c4ccccc4)CC3)[C@@H]1CO2`, the Ki is 0.23 µM in assay [1]; more than 1 µM in assay [2]; more than 1 µM in assay [3]; 0.113 µM in assay [5]; more than 1 µM in assay [6]; more than 1 µM in assay [7]. The Ki in [8] was 0.433 µM. In assay [4], the ED50 stood at 0.63 mg/kg.

`COc1cc2c(cc1OC)C1=NO[C@@H](CN3CCN(C/C=C(\C)c4ccccc4)CC3)[C@@H]1CO2`: the inhibitory constant (Ki) in [9] was 0.01 µM; in [1] it was more than 1 µM; in [2] it was more than 1 µM; in assay [3] it was more than 1 µM; in assay [5], more than 1 µM; in assay [6], 0.368 µM. In addition, the inhibitory constant (Ki) in assay [7] is more than 1 µM; in assay [10] it was 0.0006 µM; in assay [8], 0.611 µM. This compound registered an ED50 in assay [11] not below 2.5 mg/kg.

As to `COc1cc2c(cc1OC)C1=NO[C@@H](CN3CCN(C/C=C/c4ccccc4)CC3)[C@@H]1CO2`, the Ki in assay [1] is 0.959 µM; in [2] it was more than 1 µM; in assay [3] it was more than 1 µM; in assay [5] it was more than 1 µM; in assay [6], 0.515 µM; in assay [7] it was more than 1 µM. Also, the results for the Ki in assay [12] and in [8] were 0.0012 µM and 0.27 µM, respectively. Also, the ED50 in assay [4] amounted to 1.3 mg/kg; in [11], 5 mg/kg.

As for `COc1cc2c(cc1OC)C1=NO[C@@H](CN3CCN(Cc4ccc5ccccc5c4)CC3)[C@@H]1CO2`, the Ki in assay [9] was 0.0017 µM; in [1] it was more than 1 µM; in assay [2], more than 1 µM; in assay [3], more than 1 µM; in [5], 0.46 µM; in [6] it was 0.246 µM. Further, the inhibition constant (Ki) was more than 1 µM in [7], 0.0031 µM in assay [10], 0.0017 µM in [12] and 0.107 µM in [8]. The ED50 is 0.08 mg/kg in [13] and 5 mg/kg in [11].

As a reminder, the Ki is the dissociation constant of the complex between target and ligand, obtained from inhibition or displacement. A higher Ki goes with a looser hold on the target. As a reminder, the ED50 is the midpoint of the dose-response relation.
